What was measured:
[1] = Cytotoxicity against human Molt4/C8 cells after 2 days; settings: MOLT-4, 48 h
[2] = tested on: L1210; assay: Cytotoxicity against mouse L1210 cells after 2 days; assay type: functional, cell-based; settings: L1210, 48 h
Procedure, shortened: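 Cells were incubated with the compounds at 37 °C for two days, then counted on a Coulter counter. IC50 is the concentration that inhibits cell proliferation by 50%.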

[3] = tested on: HeLa; assay: Cytotoxicity against human HeLa cells after 2 days; assay type: functional, cell-based; settings: 48 h
[4] = tested on: CCRF-CEM; assay: Cytotoxicity against human CEM cells after 2 days; assay type: functional, cell-based; settings: 48 h
[5] = tested on: FM3A; assay: Cytotoxicity against mouse FM3A0 cells after 2 days; assay type: functional, cell-based; settings: 48 h
[6] = species: Bos taurus; assay: Displacement of [3H]colchicine from bovine tubulin at 5 uM
Procedure, shortened: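 Reaction mixtures held 1 μM bovine brain tubulin, 5 μM [3H]colchicine and 5 μM test compound. Inhibition of radiolabelled colchicine binding to tubulin is expressed as percent inhibition.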

[7] = tested on: K562; assay: Cell cycle arrest in human K562 cells assessed as accumulation at G1 phase at 16 nM after 24 hrs by flow cytometry; assay type: functional
Procedure, shortened: (§1)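 K562 leukaemia cells were cultured for 24 h with compound at one fixed concentration. DNA content per cell was measured by the standard propidium iodide procedure and flow cytometry. Proportions of cells in the sub-G0–G1 (apoptotic), G0–G1, S and G2–M peaks were compared with an untreated control.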

[8] = tested on: K562; assay: Cell cycle arrest in human K562 cells assessed as accumulation at S phase at 16 nM after 24 hrs by flow cytometry; assay type: functional; procedure, shortened: as §1
[9] = Inhibition of bovine tubulin polymerization; set-up: species or system Bos taurus
Procedure, shortened: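 Purified bovine brain tubulin (10 μM) in glutamate buffer was preincubated with varying compound concentrations at 30 °C, then cooled to 0 °C. GTP was added and the mixture warmed to 30 °C in a recording spectrophotometer. Assembly was followed by turbidity.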

[10] = tested on: K562; assay: Cell cycle arrest in human K562 cells assessed as accumulation at G2 phase at 16 nM after 24 hrs by flow cytometry; assay type: functional; procedure, shortened: as §1
[11] = tested on: K562; assay: Cell cycle arrest in human K562 cells assessed as accumulation at sub-G0/G1 phase at 16 nM after 24 hrs by flow cytometry; assay type: functional; procedure, shortened: as §1
[12] = tested on: K562; assay: Cell cycle arrest in human K562 cells assessed as accumulation at S phase at 420 nM after 24 hrs by flow cytometry; assay type: functional
[13] = tested on: K562; assay: Cell cycle arrest in human K562 cells assessed as accumulation at G2 phase at 420 nM after 24 hrs by flow cytometry; assay type: functional
[14] = tested on: K562; assay: Cell cycle arrest in human K562 cells assessed as accumulation at G1 phase at 420 nM after 24 hrs by flow cytometry; assay type: functional
[15] = tested on: K562; assay: Cell cycle arrest in human K562 cells assessed as accumulation at sub-G0/G1 phase at 420 nM after 24 hrs by flow cytometry; assay type: functional
[16] = tested on: K562; assay: Cell cycle arrest in human K562 cells assessed as accumulation at G2 phase at 230 nM after 24 hrs by flow cytometry; assay type: functional; procedure, shortened: as §1
[17] = tested on: K562; assay: Cell cycle arrest in human K562 cells assessed as accumulation at S phase at 230 nM after 24 hrs by flow cytometry; assay type: functional; procedure, shortened: as §1
[18] = tested on: K562; assay: Cell cycle arrest in human K562 cells assessed as accumulation at sub-G0/G1 phase at 230 nM after 24 hrs by flow cytometry; assay type: functional; procedure, shortened: as §1
[19] = tested on: K562; assay: Cell cycle arrest in human K562 cells assessed as accumulation at G1 phase at 230 nM after 24 hrs by flow cytometry; assay type: functional; procedure, shortened: as §1
[20] = tested on: K562; assay: Cell cycle arrest in human K562 cells assessed as accumulation at G1 phase at 980 nM after 24 hrs by flow cytometry; assay type: functional; procedure, shortened: as §1
[21] = tested on: K562; assay: Cell cycle arrest in human K562 cells assessed as accumulation at G2 phase at 980 nM after 24 hrs by flow cytometry; assay type: functional; procedure, shortened: as §1
[22] = tested on: K562; assay: Cell cycle arrest in human K562 cells assessed as accumulation at S phase at 980 nM after 24 hrs by flow cytometry; assay type: functional; procedure, shortened: as §1
[23] = tested on: K562; assay: Cell cycle arrest in human K562 cells assessed as accumulation at sub-G0/G1 phase at 980 nM after 24 hrs by flow cytometry; assay type: functional; procedure, shortened: as §1

Structure (SMILES) | IC50 [1] | IC50 [2] | IC50 [3] | IC50 [4] | IC50 [5] | other results
COc1cc(C(=O)c2cc3cc(Cl)ccc3o2)cc(OC)c1OC | > 10000 nM | > 10000 nM | > 10000 nM | > 10000 nM | > 10000 nM | –
COc1ccc2c(N)c(C(=O)c3cc(OC)c(OC)c(OC)c3)oc2c1 | 140 nM | – | – | – | – | –
COc1cc(C(=O)c2cc3cc(Br)ccc3o2)cc(OC)c1OC | > 10000 nM | > 10000 nM | > 10000 nM | > 10000 nM | > 10000 nM | –
COc1cc(C(=O)c2oc3c(OC)cccc3c2C)cc(OC)c1OC | 400 nM | 1700 nM | 530 nM | 2400 nM | 1700 nM | –
COc1cc(C(=O)c2cc3cccc(OC)c3o2)cc(OC)c1OC | 7800 nM | > 10000 nM | > 10000 nM | > 10000 nM | > 10000 nM | –
COc1cc(C(=O)c2cc3ccc(OC)c(O)c3o2)cc(OC)c1OC | > 10000 nM | > 10000 nM | > 10000 nM | > 10000 nM | > 10000 nM | –
COc1ccc(/C=C\c2cc(OC)c(OC)c(OC)c2)cc1O | – | – | – | – | – | Activity [6]: 99%
CCOc1ccc2c(C)c(C(=O)c3cc(OC)c(OC)c(OC)c3)oc2c1 | 1.2 nM | 2 nM | 6.3 nM | 2.8 nM | 2.8 nM | Activity [7]: 3.67%; Activity [6]: 96%; Activity [8]: 25.34%; IC50 [9]: 430 nM; Activity [10]: 70.99%; Activity [11]: 13.24%
COc1cc(C(=O)c2oc3ccccc3c2C)cc(OC)c1OC | 1300 nM | 2100 nM | 890 nM | 2000 nM | 2100 nM | –
COc1cc(C(=O)c2oc3cc(O)ccc3c2C)cc(OC)c1OC | 1300 nM | > 10000 nM | 260 nM | 4300 nM | > 10000 nM | –
COc1cc(C(=O)c2cc3cc(O)ccc3o2)cc(OC)c1OC | > 10000 nM | > 10000 nM | > 10000 nM | > 10000 nM | > 10000 nM | –
COc1ccc2cc(C(=S)c3cc(OC)c(OC)c(OC)c3)oc2c1 | 100 nM | 180 nM | 100 nM | 220 nM | 320 nM | –
COc1cc(C(=O)c2cc3cc(C)ccc3o2)cc(OC)c1OC | 2500 nM | 7100 nM | > 10 nM | 7200 nM | 8400 nM | –
COc1cc(C(=O)c2cc3ccc(O)cc3o2)cc(OC)c1OC | > 10000 nM | > 10000 nM | > 10000 nM | > 10000 nM | > 10000 nM | –
COc1ccc2cc(Cc3cc(OC)c(OC)c(OC)c3)oc2c1 | 770 nM | 2300 nM | 680 nM | 1500 nM | 2600 nM | –
COc1cc(C(=O)c2cc3ccccc3o2)cc(OC)c1OC | 8000 nM | > 10000 nM | – | > 10000 nM | > 10000 nM | –
COc1ccc2c3c(oc2c1)C(=O)c1cc(OC)c(OC)c(OC)c1-3 | > 10000 nM | > 10000 nM | > 10000 nM | > 10000 nM | > 10000 nM | –
COc1cc(C(=O)c2oc3cccc(OC)c3c2C)cc(OC)c1OC | 200 nM | 590 nM | 340 nM | 490 nM | 570 nM | Activity [6]: 66%; IC50 [9]: 1800 nM; Activity [12]: 42.1%; Activity [13]: 50.2%; Activity [14]: 7.7%; Activity [15]: 21.24%
COc1ccc2oc(C(=O)c3cc(OC)c(OC)c(OC)c3)c(C)c2c1 | 1900 nM | 2300 nM | – | 400 nM | 4400 nM | Activity [6]: 65%; IC50 [9]: 1200 nM; Activity [16]: 58.18%; Activity [17]: 40.38%; Activity [18]: 18.18%; Activity [19]: 1.44%
COc1ccc2cc(C(OC)c3cc(OC)c(OC)c(OC)c3)oc2c1 (stereo unspecified) | > 10000 nM | > 10000 nM | 4400 nM | > 10000 nM | > 10000 nM | –
COc1ccc2c(N(C)C)c(C(=O)c3cc(OC)c(OC)c(OC)c3)oc2c1 | 48 nM | – | – | – | – | –
COc1cc2cc(C(=O)c3cc(OC)c(OC)c(OC)c3)oc2cc1OC | 770 nM | 1800 nM | 570 nM | 1900 nM | 1200 nM | –
COc1ccc2cc(C(O)c3cc(OC)c(OC)c(OC)c3)oc2c1 (stereo unspecified) | 3000 nM | > 10000 nM | > 10000 nM | > 10000 nM | 7010 nM | –
COc1ccc2cc(C(=O)c3cc(OC)c(OC)c(OC)c3)oc2c1 | 59 nM | 90 nM | 110 nM | 70 nM | 100 nM | Activity [6]: 79%; IC50 [9]: 700 nM; Activity [12]: 39.06%; Activity [13]: 59.11%; Activity [14]: 1.83%; Activity [15]: 16.36%
COc1cc(C(=O)c2cc3cc(OC)c(OC)c(OC)c3o2)cc(OC)c1OC | > 10000 nM | > 10000 nM | > 10000 nM | > 10000 nM | > 10000 nM | –
COc1ccc2oc(C(=O)c3cc(OC)c(OC)c(OC)c3)cc2c1 | 9400 nM | > 10000 nM | > 10000 nM | > 10000 nM | > 10000 nM | –
COc1cc(C(=O)c2cc3cccc(O)c3o2)cc(OC)c1OC | > 10000 nM | > 10000 nM | > 10000 nM | > 10000 nM | > 10000 nM | –
COc1cc(C(=O)c2cc3c(OC)cccc3o2)cc(OC)c1OC | 360 nM | 410 nM | 410 nM | 870 nM | 550 nM | Activity [20]: 4.14%; Activity [6]: 76%; Activity [21]: 58.46%; IC50 [9]: 1100 nM; Activity [22]: 37.4%; Activity [23]: 20.71%

— ChEMBL document CHEMBL1152591, “Design, synthesis and structure-activity relationship of 2-(3',4',5'-trimethoxybenzoyl)-benzo[b]furan derivatives as a novel class of inhibitors of tubulin polymerization” (Bioorg Med Chem, 2009)
